Bioassay records deposited in PubChem BioAssay by The Scripps Research Institute Molecular Screening Center.
This is a sample that favours compounds with a hit; in the whole collection about 4.6% have one here.
OX1R antag-1 – antagonists of human orexin 1 receptor. O43613. CHO/OX1R cells, Fluo-8 calcium fluorescence, orexin A. inhibition, % at 5 µM. 330,000 tested, 0.43% active. AID 434989;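 active means inhibition above its plate's threshold, mean inhibition of all tested compounds on the plate plus 3 SD, cut at about 37% in these data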;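 further: 0% = orexin A challenge wells and 100% = SB-334867-A antagonist wells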
Target sequence (O43613 whole entry, looked up): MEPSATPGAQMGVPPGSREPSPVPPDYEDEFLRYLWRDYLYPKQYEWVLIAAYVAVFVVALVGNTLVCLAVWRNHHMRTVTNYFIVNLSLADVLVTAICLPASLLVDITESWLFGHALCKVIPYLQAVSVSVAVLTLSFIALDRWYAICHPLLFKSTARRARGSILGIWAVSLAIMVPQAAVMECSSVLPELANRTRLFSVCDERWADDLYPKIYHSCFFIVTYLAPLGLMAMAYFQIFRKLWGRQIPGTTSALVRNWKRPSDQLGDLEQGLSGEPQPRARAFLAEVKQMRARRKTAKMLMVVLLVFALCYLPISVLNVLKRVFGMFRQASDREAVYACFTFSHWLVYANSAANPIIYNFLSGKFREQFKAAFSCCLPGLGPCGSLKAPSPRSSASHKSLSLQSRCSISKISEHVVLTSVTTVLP
CHO parental Ca – counter-screen: ATP calcium response change in parental CHO cells; parental CHO-K1, ATP-induced calcium, Fluo-8 fluorescence; inhibition, % at 5.6 µM; 330,000 tested, 0.63% active;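 active means inhibition above that plate's mean sample inhibition plus 3 SD, cut at about 26% in these data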;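 further: 0% = ATP-challenged DMSO wells and 100% = DMSO wells without ATP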
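test system = CHO parental line | reagent = ATP stimulus | measured by = intracellular calcium via Fluo-8 no-wash fluorescent dye | control set = ATP and no-ATP DMSO wells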
OX1R antag-2 – OX1R (human) antagonism; O43613; inhibition, % at 6.6 µM; 330,000 tested, 1.8% active; OX1R-expressing cells, FRET antagonist read-out; in the data active means inhibition mostly above about 38%, no sharp cut-off; inactive means mostly below about 40%;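 further: 0% = agonist challenge alone and 100% = reference antagonist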
TAAR1 antagonist – antagonists of human TAAR1; Q96RJ0; CHO RD-HGA16 TAAR1, Fluo-8 calcium fluorescence, antagonist; inhibition, % at 3 µM; 360,000 tested, 1.5% active;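 active means inhibition above a per-plate cutoff, the mean inhibition of test compounds on that plate plus 3 SD, cut at about 49% in these data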;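 further: 0% = DMSO plus EC80 beta-PEA response and 100% = DMSO alone without agonist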
Target sequence (Q96RJ0 whole entry, looked up): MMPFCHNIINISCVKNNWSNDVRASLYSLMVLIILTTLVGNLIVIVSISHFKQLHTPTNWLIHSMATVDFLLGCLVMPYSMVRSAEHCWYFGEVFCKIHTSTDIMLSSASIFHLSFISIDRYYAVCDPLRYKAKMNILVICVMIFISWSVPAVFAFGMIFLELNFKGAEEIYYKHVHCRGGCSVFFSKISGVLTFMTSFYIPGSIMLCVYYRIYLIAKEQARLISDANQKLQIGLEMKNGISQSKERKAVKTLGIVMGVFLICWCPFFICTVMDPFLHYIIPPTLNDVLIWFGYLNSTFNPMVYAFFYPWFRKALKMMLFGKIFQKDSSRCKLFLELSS
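System: RD-HGA16 CHO cells with stable hTAAR1 and Gα16 | Probe or stimulus: EC80 β-phenethylamine stimulus | Dosing: 3 µM, single point | Times: Dye loading 75 min at 37 °C, then 30 min room temperature | Measured by: Fluo-8 calcium-sensitive fluorescence | Read-out basis: % inhibition of agonist calcium response | Replicates: n of 1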
GPR7 antag – antagonists of human GPR7 (neuropeptides B/W receptor 1); P48145; GPR7-expressing cells, fluorescence antagonist assay; inhibition, % at 4.4 µM; 290,000 tested, 1.1% active; in the data active means inhibition above about 16%, passing the limit was not always enough;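 further: cells stimulated with the agonist NPW; 0% = agonist with vehicle and 100% = vehicle without agonist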
TAAR1 ag – human TAAR1 agonism. 360,000 tested, 0.99% active. AID 624467. activation, % at 3 µM. CHO RD-HGA16 TAAR1, Fluo-8 calcium fluorescence; vehicle wells 0%, saturating PEA agonist 100%. Q96RJ0;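 active means activation above the mean activation of all test compounds in the run plus 3 SD, cut at about 38% in these data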
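Benchmarks: low control DMSO, high control PEA (EC100); System: CHO RD-HGA16 cells carrying human TAAR1 plus Gα16; Detection: Fluo-8 fluorescence, 5 s baseline then 140 s kinetic read; Schedule: 17-24 h plating, Fluo-8 75 min 37 °C, 30 min RT; Read-out basis: % activation from peak over basal fluorescence ratio, DMSO-to-PEA scaled.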
TAAR1 ag confirm – confirmation of human TAAR1 agonists; shares compounds with TAAR1 ag; CHO RD-HGA16 TAAR1, Fluo-8 calcium fluorescence; scaled: DMSO 0%, maximal phenethylamine 100%; activation, % at 3 µM; 2,400 tested, 82% active; AID 651783;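 active means activation above a cutoff set at the run's mean compound activation plus 3 SD, cut at about 39% in these data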
Ga16 ag counter – counter-screen for TAAR1 agonists: nonselective agonists in parental cells. shares compounds with TAAR1 ag. CHO-Ga16 parental, Fluo-8 calcium fluorescence; normalized to maximal ATP response, DMSO zero. activation, % at 3 µM. 2,400 tested, 50% active;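 active means activation above the run cutoff, the mean activation over all tested wells plus 3 SD, cut at about 12% in these data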;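 further: 0% = DMSO wells and 100% = maximal ATP response on the peak over basal ratio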
TAAR1 desensitize – human TAAR1 agonist that also desensitizes the receptor; shares compounds with TAAR1 ag; CHO RD-HGA16 hTAAR1, Fluo-8 calcium, beta-PEA response inhibition; inhibition, % at 3 µM; 2,400 tested, 46% active; AID 651951;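 active means inhibition above the run cutoff, the mean inhibition of all test compounds plus 3 SD, cut at about 49% in these data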;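 further: beta-PEA stimulus applied at its EC80; loss of beta-PEA calcium signal after compound pretreatment read as receptor desensitization; 0% = DMSO with beta-PEA at EC80 and 100% = DMSO alone without agonist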
Ga16 antag count – nonselective Ga16 antagonist in TAAR1 agonist counter-screen; shares compounds with TAAR1 ag; CHO-Ga16 ATP-induced calcium, Fluo-8 fluorescence; inhibition, % at 3 µM; 2,400 tested, 39% active;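 active means inhibition above the plate's mean compound inhibition plus 3 SD, computed per plate, cut at about 22% in these data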;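 further: 0% = EC80 ATP with DMSO and 100% = DMSO wells without ATP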
An asterisk follows results filed as active; / = no result given; + = active, no number.

SMILES | OX1R antag-1 | CHO parental Ca | OX1R antag-2 | TAAR1 antagonist | GPR7 antag | TAAR1 ag | TAAR1 ag confirm | Ga16 ag counter | TAAR1 desensitize | Ga16 antag count
Cc1ccc2nc3c(cc(C(=O)NC4CCCC4)c(=N)n3C3CCCCC3)c(=O)n2c1 | 0 | -9 | 21 | -20 | 1 | 0 | / | / | / | /
COc1ccc(/C(C)=N/NC(=O)c2nnn(-c3nonc3N)c2-c2cccs2)cc1 | -10 | 0 | 3 | -5 | -25 | 46* | 81* | 55* | 7 | -2
CCc1nnc(N/N=C/c2cc(C)c(C)cc2C)n1N | / | / | / | 13 | -11 | 1 | / | / | / | /
O=S(=O)(c1ccccc1)N1CCN(S(=O)(=O)c2ccccc2)c2ccccc21 | / | / | / | 17 | / | 0 | / | / | / | /
COc1ccccc1CCn1cnc(-c2ccc(Cl)cc2)c1CC(C)C | / | / | / | 66* | / | 53* | 84* | 3 | 55* | 19
Cc1cccc(CCN2C(Nc3ccccc3)=NC[C@@H]2CC(C)C)c1 | 49* | 31 | 27 | 107* | / | 127* | 111* | 87* | 102* | 80*
CSCc1ccc(C(=O)Nc2ccc(C(N)=O)cc2)cc1 | -12 | -1 | 8 | 10 | -9 | 5 | / | / | / | /
Nc1cc(=O)[nH]c(SCC(=O)N2CCc3ccccc3C2)n1 | -10 | -8 | 6 | 75* | -2 | 80* | 89* | 5 | 43 | 7
O=C(Nc1ccccc1)Nc1nnc([C@H]2C[C@H](O)[C@@H](CO)O2)s1 | / | / | / | 1 | / | 44* | 57* | 1 | 43 | 11
O=C(C1CCN(S(=O)(=O)N2CCC3(CC2)OCCO3)CC1)N1CCC(Cc2ccccc2)CC1 | -16 | 4 | 7 | -10 | -8 | 4 | / | / | / | /
CC1(c2ccc3c(c2)OCCO3)NC(=O)N(CC(=O)c2ccc[nH]2)C1=O (stereo not given) | -10 | 0 | 1 | 5 | / | 7 | / | / | / | /
COc1ccc(NS(=O)(=O)c2ccc(OC)c(NC(=O)CCC3CCCC3)c2)cc1 | -24 | -5 | 15 | -15 | -13 | -2 | / | / | / | /
CCCOc1ccc(C(=O)NC(=S)NNC(=O)c2c(-c3ccccc3)noc2C)cc1 | 70* | 39* | -3 | 108* | -9 | 176* | 141* | 108* | 101* | 94*
COc1ccc(/C=C2\Oc3ccccc3C2=O)cc1 | 1 | -10 | 22 | 0 | / | 13 | / | / | / | /
CCOc1ccc2[nH]c3c(N4CCc5ccccc5C4)ncnc3c2c1 | -9 | -16 | 13 | -8 | -9 | 1 | / | / | / | /
COc1cccc(C(=O)Oc2cc(N)n(S(=O)(=O)c3ccc(C)cc3)n2)c1OC | -19 | -26 | 44 | 2 | 5 | 64* | 50* | 14* | 6 | 9
CC(C)(C)CN1CCNC(=O)C1CC(=O)NCCc1cnn(-c2ccccc2)c1 (stereo not given) | -28 | -20 | 25 | 9 | 5 | 11 | / | / | / | /
COc1ccc(-c2nc(CSCC(=O)NC3CCN(Cc4ccccc4)CC3)c(C)o2)cc1OC | -29 | -23 | 9 | -23 | -8 | 3 | / | / | / | /
COc1cc(CCC(=O)Nc2ccc(S(=O)(=O)N3CCCC3)cc2)cc(OC)c1OC | -34 | -20 | 0 | -22 | / | 7 | / | / | / | /
O=C(O)c1ccccc1C(=O)N1CCN(c2ncccn2)CC1 | / | / | / | -4 | 11 | 10 | / | / | / | /
COc1cc(OC)cc(C(=O)Nc2ccc3nc4n(c(=O)c3c2)CCCCC4)c1 | -29 | -9 | 29 | -4 | -3 | -1 | / | / | / | /
CCOC(=O)c1c(C)[nH]c(C(=O)COC(=O)c2cnccn2)c1C | -12 | -12 | -2 | 13 | / | 74* | 0 | 2 | 7 | 13
C[n+]1cccc(/C=N/NC(=O)CC23CC4CC(CC(C4)C2)C3)c1 | -11 | 3 | 7 | -14 | -15 | -1 | / | / | / | /
CNc1ccc(S(=O)(=O)NC)cc1[N+](=O)[O-] | -12 | 2 | 64 | 3 | -13 | 6 | / | / | / | /
Cc1ccc(NN2C(=O)C=C(c3ccccc3)C2=O)cc1 | / | / | / | 43 | 0 | 52* | 27 | 20* | 26 | 44*
SMILES | OX1R antag-1 | CHO parental Ca | OX1R antag-2 | TAAR1 antagonist | GPR7 antag | TAAR1 ag | TAAR1 ag confirm | Ga16 ag counter | TAAR1 desensitize | Ga16 antag count
COc1cc(C=NNC(=O)Cn2nc(C)cc2C)ccc1OC(=O)C1CC1 | -4 | -8 | 9 | -2 | / | + | 2 | 2 | 5 | 1
CCc1nnc(NC(=O)CSc2nnc(Cc3cc(=O)[nH]c(=O)[nH]3)n2-c2ccc(OC)cc2)s1 | -11 | 12 | 16 | -6 | 11 | 1 | / | / | / | /
O=C(NC1CC1)C1CC(=O)N(c2cccc(Cl)c2Cl)C1 (stereo not given) | -8 | -13 | 16 | -10 | -11 | 2 | / | / | / | /
CCOc1ccccc1N1CCN(Cc2cn[nH]c2-c2ccc(F)cc2)CC1 | -42 | -31 | 7 | -29 | -17 | 95* | 83* | 41* | 22 | 12
CC(=O)c1sc2nc(-c3cccs3)cc(C(F)(F)F)c2c1N | 42* | 32 | 25 | 64* | 5 | 72* | 65* | 84* | 64* | 70*
O=C(Nc1n[nH]c(=S)s1)c1ccc2ccccc2c1 | 2 | 15 | 3 | 20 | 13 | 57* | 42* | 20* | 2 | 5
COC(=O)c1ccc(C)c(NC(=O)CCSc2ccc(Cl)cc2)c1 | -28 | -27 | 25 | 7 | -1 | 10 | / | / | / | /
CCCc1cc(-c2ccc(O)c(OCC)c2)c(C#N)c(N)n1 | -17 | -16 | 38 | 1 | -6 | 0 | / | / | / | /
CN1C[C@H](C(=O)N[C@]2(C)O[C@@]3(O)[C@@H]4CCCN4C(=O)[C@H](Cc4ccccc4)N3C2=O)CC2c3cccc4[nH]cc(c34)C[C@H]21 (stereo not given in full) | -21 | -7 | 15 | 7 | / | 3 | / | / | / | /
CN1C(=O)NC(c2ccccc2)C2=C1CN(CCc1ccccc1)C2=O (stereo not given) | -18 | -11 | 9 | 19 | 3 | 58* | 72* | 2 | 54* | 11
CCOC(=O)Cc1nnc(NC(=O)Nc2ccccc2)s1 | -22 | -15 | 17 | 26 | -5 | 45* | 67* | 4 | 42 | 4
